From ChEMBL document CHEMBL1157214, “Anti-HIV agents 45(1) and antitumor agents 205.(2) two new sesquiterpenes, leitneridanins A and B, and the cytotoxic and anti-HIV principles from Leitneria floridana” (J Nat Prod, 2000) come the findings set out here.

Data set [1] relates to KB. As to the kind of experiment: Cytotoxicity against human KB cells after 3 days by SRB assay. Format: functional. Particulars: 72 h, read-out: ED50 (the source's name). The gist of the method: (§1)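 Human tumour lines from the Lineberger Comprehensive Cancer Center (UNC-CH). Selected samples were then run over a dose range in triplicate for three days. Growth was read by SRB absorbance at 562 nm. ED50 is the concentration giving a 50% fall in absorbance versus untreated cells.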
A general note: The SRB assay estimates cell density from bound dye.

Data set [2] relates to A549. The experiment in a line: Cytotoxicity against human A549 cells after 3 days by SRB assay. Format: functional. Particulars: A549, 72 h, read-out: ED50 (the source's name). An outline of the steps:
as §1

Data set [3] has as its system HCT-8. As to the kind of experiment: Cytotoxicity against human HCT8 cells after 3 days by SRB assay. The data set is classed as functional. Conditions: HCT-8, 72 h, read-out: ED50 (the source's name). An outline of the steps: as §1
Data set [4] concerns CAKI-1. As to the kind of experiment: Cytotoxicity against human CAKI1 cells after 3 days by SRB assay. Format: functional. Conditions: CAKI-1, 72 h, read-out: ED50 (the source's name). An outline of the steps: as §1
The subject of data set [5] is MCF7. As to the kind of experiment: Cytotoxicity against human MCF7 cells after 3 days by SRB assay. Particulars: MCF7, 72 h, read-out: ED50 (the source's name). Format: functional. The gist of the method: as §1
For data set [6], the system named is SK-MEL-2. As to the kind of experiment: Cytotoxicity against human SK-MEL-2 cells after 3 days by SRB assay. The data set is classed as functional. Particulars: for EC50: Homo sapiens, SK-MEL-2, 72 h, read-out: ED50 (the source's name).
The test system of data set [7] is Human immunodeficiency virus. As to the kind of experiment: Inhibition of HIV replication in human H9 cells. The data set is classed as functional, organism-based. Particulars: Human immunodeficiency virus 1, H9.
Data set [8] has as its system H9. As to the kind of experiment: Growth inhibition of human H9 cells. Format: cell-based.
Data set [9] can be described thus: Therapeutic index, ratio of IC50 for human H9 cells to EC50 for HIV. Format: cell-based. Particulars: read-out: Ratio IC50/EC50.

Values after ≈ are worked out from the molar mass of the structure shown.

In the case of `COc1cnc2ccc(=O)n3c4ccccc4c1c23`, the EC50 was 3.6 µg/mL (≈ 14.4 µM) in [1]; 4.3 µg/mL (≈ 17.2 µM) in [2]; 3.6 µg/mL (≈ 14.4 µM) in data set [3]; 3.6 µg/mL (≈ 14.4 µM) in [4]; 13.5 µg/mL (≈ 53.9 µM) in [5]; greater than 20 µg/mL in data set [6]. Also, in [7], the EC50 came out at 0.256 µg/mL (≈ 1.02 µM). In addition, the “inhibition (INH)” value in data set [6] amounted to 46%. Moreover, the IC50 (as a rule, the concentration at which inhibition is half-maximal) in data set [8] was greater than 100 µg/mL. Besides, the selectivity ratio in data set [9] is greater than 391.
Take `COc1cc2nccc3c4ccccc4n(c1=O)c23` [5-METHOXYCANTHINONE]: the EC50 in [1] worked out at 2.9 µg/mL (≈ 11.6 µM); in [2], 3.1 µg/mL (≈ 12.4 µM); in data set [3], 2.5 µg/mL (≈ 9.99 µM); in [4], 4.4 µg/mL (≈ 17.6 µM); in data set [5], 5 µg/mL (≈ 20 µM); in data set [6], 17 µg/mL (≈ 67.9 µM).
On to `CC[C@](C)(OC(C)=O)C(=O)O[C@H]1C(=O)O[C@@H]2C[C@H]3C(C)=CC(=O)[C@@H](O)[C@]3(C)[C@H]3[C@@H](O)[C@H](O)[C@@]4(C)OC[C@]32[C@@H]14` [QUASSIMARIN], for which the EC50 in [1] is 0.06 µg/mL (≈ 0.112 µM); in data set [2], 0.03 µg/mL (≈ 0.0559 µM); in [3] it was 0.012 µg/mL (≈ 0.0224 µM); in data set [4] it was 0.05 µg/mL (≈ 0.0932 µM); in data set [5], 0.006 µg/mL (≈ 0.0112 µM); in [6], 0.05 µg/mL (≈ 0.0932 µM).
With `CC[C@@H](C)C(=O)O[C@H]1C(=O)O[C@@H]2C[C@H]3C(C)=CC(=O)[C@@H](O)[C@]3(C)[C@H]3[C@@H](O)[C@H](O)[C@]4(C)OC[C@]32[C@@H]14` [SIMALIKALACTONE D], the EC50 in [1] stood at 0.018 µg/mL (≈ 0.0376 µM); in [2] it was 0.04 µg/mL (≈ 0.0836 µM); in data set [3] it was 0.013 µg/mL (≈ 0.0272 µM); in data set [4] it was 0.26 µg/mL (≈ 0.543 µM); in data set [5], 0.014 µg/mL (≈ 0.0293 µM); in [6] it was 0.13 µg/mL (≈ 0.272 µM).
